TRPN1 ag: zebrafish TRPN1 (NompC) channel agonism; AID 1424; HEK293 zebrafish TRPN1-YFP, Fluo-8 calcium fluorescence; 100% = response to 87 µM carbachol; hit rate 0.18% among 220,000; activation, % at 3 µM;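 active = activation above its plate's cutoff, the mean activation of test wells on that plate plus 3 SD, cut at about 19% in these data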;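 also: 0% = DMSO alone and 100% = 87 µM carbachol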
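Control set: carbachol 87 µM as high control, DMSO as low control; system: HEK293 stable line with zebrafish TRPN1-YFP; read-out: % activation versus carbachol response; detection: intracellular calcium fluorescence with Fluo-8; doses: single test compound dose, 3 µM nominal, 0.3% DMSO; schedule: dye 1 h 37 °C plus 30 min RT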
OXTR potentiator: human OXTR potentiation | AID 2445 | CHO-OTR cells, Fluo-8 calcium fluorescence, potentiator mode; 0% = oxytocin EC15, 100% = EC100 | activation, % at 3 µM | P30559 | hit rate 0.061% among 320,000;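 active = activation above that plate's cutoff, the mean activation of tested compounds plus 3 SD, cut at about 6.6% in these data, passing the limit was not always enough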;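 also: 100% uses oxytocin at 75 nM as the full agonist control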
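Dosing: Single dose, 3.0 µM nominal final compound concentration | Material: Human OTR in CHO cells | Technique: Kinetic Fluo-8 calcium fluorescence | Benchmarks: EC15 oxytocin alone as 0%, 75 nM oxytocin as 100% | Probe or stimulus: Oxytocin at about EC15, sub-maximal agonist stimulus | Incubation: Compound 6 min at room temperature before oxytocin, 100 s read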
OXTR agonist: activates the human oxytocin receptor; P30559; CHO-OTR cells, Fluo-8 calcium fluorescence; normalized: DMSO 0%, oxytocin 100%; activation, % at 3 µM; hit rate 0.32% among 320,000;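 active = activation above the mean of all tested compounds plus 3 SD, cutoff set per screening run, cut at about 20% in these data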;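 also: peak over basal fluorescence ratio from a 100 s FLIPR kinetic read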
TRPML3 ag: agonists of human TRPML3 channel; Q8TDD5; HEK293 TRPML3-YFP, Fluo-8 calcium fluorescence; 100% = the carbachol control signal; activation, % at 3 µM; hit rate 0.29% among 220,000; AID 1448;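 active = activation above its plate's cutoff, the mean activation of the plate's test wells plus 3 SD, cut at about 12% in these data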;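 also: 0% = DMSO only wells and 100% = carbachol wells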
Target sequence (Q8TDD5 whole entry, looked up): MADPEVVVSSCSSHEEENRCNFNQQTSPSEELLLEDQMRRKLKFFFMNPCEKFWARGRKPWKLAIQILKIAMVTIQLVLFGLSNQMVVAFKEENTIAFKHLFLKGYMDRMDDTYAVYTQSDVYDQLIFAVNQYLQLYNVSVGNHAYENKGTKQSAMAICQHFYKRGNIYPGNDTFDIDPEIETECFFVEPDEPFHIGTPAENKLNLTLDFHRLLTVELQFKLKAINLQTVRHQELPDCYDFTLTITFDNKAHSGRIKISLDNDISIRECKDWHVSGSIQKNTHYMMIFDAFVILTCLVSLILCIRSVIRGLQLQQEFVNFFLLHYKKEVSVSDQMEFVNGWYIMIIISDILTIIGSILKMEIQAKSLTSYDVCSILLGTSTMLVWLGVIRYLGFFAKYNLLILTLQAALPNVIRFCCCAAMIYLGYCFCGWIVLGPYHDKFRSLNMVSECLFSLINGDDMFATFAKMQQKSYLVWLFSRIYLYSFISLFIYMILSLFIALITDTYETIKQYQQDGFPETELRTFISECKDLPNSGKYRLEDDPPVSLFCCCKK
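Material: HEK293 cells stably carrying human TRPML3-YFP; compound dosing: single dose, 3 µM final nominal compound, 0.3% DMSO final; incubation: 1-h 37 °C dye load, 5-s basal, 120-s post-compound reads; technique: Fluo-8 intracellular calcium fluorescence, excitation 470-495 nm, emission 515-575 nm; read-out basis: percent activation from peak-to-basal fluorescence ratio, scaled between DMSO and carbachol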
V1R ag counter: counter-screen for oxytocin receptor agonists: human V1a receptor agonists. P37288. CHO-V1R cells, Fluo-8 calcium fluorescence, agonist mode; 0% DMSO, 100% 3 nM vasopressin. activation, % at 3 µM. hit rate 0.25% among 320,000;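 active = activation above the mean activation of all tested compounds plus 3 SD, per screening run, cut at about 20% in these data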;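 also: signal is peak over basal fluorescence ratio across a 100 second FLIPR read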
Active calls of the source: *; nt = no result given. Compounds with a hit are over-represented: about 0.58% of the library has one in this group of screens.

SMILES	TRPN1 ag	OXTR potentiator	OXTR agonist	TRPML3 ag	V1R ag counter
CCC(=O)c1ccc(OC(=O)c2ccc(Br)o2)cc1	-0.1	-21.4	34.7*	0.0	44.2*
CCCCN1C(=O)/C(=C/C=C2\Oc3ccccc3N2CC)SC1=S	8.6	nt	nt	2.9	nt
CC(C)Cc1ccc(C(C)C(=O)Nc2nccs2)cc1 (configuration not stated)	11.8	-13.6	31.9*	11.0	28.6*
O=C(Nc1ncc(S(=O)(=O)c2ccc([N+](=O)[O-])cc2)s1)c1ccccc1F	6.5	-8.5	33.0*	4.1	41.4*
COCCN(C(=O)c1snc(C(N)=O)c1N)C(C(=O)NC1CCCCC1)c1ccc(OC)c(OC)c1 (configuration not stated)	nt	-1.8	0.2	nt	1.4
COc1ccc(-[n+]2c(C)cc(/C=C3\Sc4ccccc4N3C)cc2C)cc1	19.4*	-19.7	15.0	6.7	13.4
O=C1Nc2ccccc2C1(O)C/C(=N/O)c1ccccc1 (configuration not stated)	-2.2	4.8	0.7	0.7	0.8
CCOC(=O)/C(C#N)=C/N=c1ccc(C)cn1C	0.3	-5.5	0.3	0.8	-0.7
CCc1ccc(OCCn2cccn2)cc1	-0.5	2.5	-0.3	0.4	0.7
O=C(COC(=O)c1cc(S(=O)(=O)N2CCCC2)ccc1O)Nc1ccc(S(=O)(=O)N2CCOCC2)cc1	0.4	-8.8	-0.2	0.7	0.6
CCN1/C(=C/C=C/c2oc3ccc(-c4ccccc4)cc3[n+]2CC)Oc2ccc(-c3ccccc3)cc21	777.4*	-9.7	662.0*	326.0*	761.3*
COc1ccc(C(OCC(O)CNCCc2ccc(S(N)(=O)=O)cc2)c2ccc(OC)cc2)cc1 (configuration not stated)	nt	-12.4	1.7	nt	0.4
C#CCN1C(=O)S/C(=C/C=C/c2ccc(N(C)C)cc2)C1=O	10.0	-11.6	35.3*	4.1	23.6*
NC(CCCCc1ccccc1)c1cccc2ccccc12 (configuration not stated)	nt	-16.3	21.1*	nt	3.5
CN1/C(=C\C=C2/C(=O)Oc3ccccc3C2=O)C(C)(C)c2ccccc21	153.8*	-12.5	366.8*	129.7*	261.4*
N#C/C(=C\c1ccc(N2CCCCC2)o1)C(=O)Nc1cccc(Br)c1	20.1*	-20.7	186.7*	13.8*	199.0*
N=C1/C(=C/c2coc3ccccc3c2=O)C(=O)N=C2SC(c3ccco3)=NN12	15.4	2.4	10.9	6.4	4.9
CCCc1nnc(NC(=O)CN2C(=O)c3ccccc3C2=O)s1	0.0	-5.4	2.1	-0.1	1.2
CCCCC(=O)Nc1nc(C)c(C(C)=O)s1	0.3	4.9	-0.3	-0.2	-0.1
COc1ccc(C(=O)/C=C/c2ccccc2)c(OC)c1	-1.1	-6.2	-1.6	-0.2	-1.5
Cc1cccc(C(=O)NC(=S)NNC(=O)c2ccccc2Cl)c1	34.4*	-20.8	71.5*	12.6*	49.5*
COc1cccc(NC(=O)COC(=O)c2sccc2C)c1	nt	3.7	-1.0	nt	1.2
COc1ccc(Cc2nnc(NC(=O)CSc3ccc(C)cc3)s2)cc1OC	10.1	-27.9	56.9*	1.8	77.3*
Cc1cc(/C=C2\C(=N)N3C(SCc4ccccc4)=NSC3=NC2=O)c(C)n1Cc1ccccc1	-0.2	-6.6	0.2	0.6	-0.3
CCOc1ccc(C(=O)C2CCN(C(=O)c3ccc([N+](=O)[O-])cc3)CC2)cc1	nt	-10.4	5.2	nt	6.0
Cc1c(-c2ccc(O)cc2)nc2nc(-c3ccccc3)c(-c3ccccc3)nn12	-0.3	-12.9	144.3*	-0.7	279.5*
O=C(NCc1ccccc1Cl)c1nnc(CS(=O)(=O)c2ccccc2)o1	nt	-6.1	1.8	nt	1.7
CCN(CC)c1ccc(/C=C2\SC(=O)N(C(C)C)C2=O)o1	40.4*	10.2	-0.1	9.2	-0.2
O=C(Nc1cccc(-n2cccn2)c1)C1CCCN(Cc2ccccc2F)C1 (configuration not stated)	nt	-11.1	-0.7	nt	0.3
Cc1sc2ncnc(N/N=C/c3cccc(O)c3)c2c1C	-1.2	-9.2	2.8	0.3	0.9

Assay outcomes (PubChem BioAssay)
